Assay outcomes (PubChem BioAssay)
Hits are enriched below; roughly 0.58% of the tested compounds scored in any of these assays.
OXTR potentiate: human OXTR potentiators, primary screen, fluorescence, CHO-OTR cells, Fluo-8 calcium; Oxytocin receptor (Homo sapiens), P30559; Fluo-8 calcium fluorescence, potentiator mode; 0% = oxytocin EC15, 100% = EC100; activation, % at 3 µM; 320,000 tested, 0.061% active;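 active = activation above that plate's cutoff, the mean activation of tested compounds plus 3 SD, cut at about 6.6% in these data, passing the limit was not always enough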;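 also: 100% uses oxytocin at 75 nM as the full agonist control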
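test system = CHO-OTR cells, human receptor | compound = single-point 3.0 µM | schedule = 6 min compound pre-incubation at room temperature, 100 s kinetic read | signal = Fluo-8 no-wash calcium dye fluorescence, excitation 470-495 nm, emission 515-575 nm | repeats = single well per compound, singlicate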
TRPN1 ag: zebrafish TRPN1 channel agonists, primary screen, cell-based, HEK293, calcium fluorescence | activation, % at 3 µM | 220,000 tested, 0.18% active | HEK293 zebrafish TRPN1-YFP, Fluo-8 calcium fluorescence; 100% = response to 87 µM carbachol | AID 1424, 2008 | transient receptor potential cation channel N1 (TRPN1/NompC), Danio rerio;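 active = activation above its plate's cutoff, the mean activation of test wells on that plate plus 3 SD, cut at about 19% in these data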;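 also: 0% = DMSO alone and 100% = 87 µM carbachol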
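Material – zebrafish TRPN1-YFP in HEK293 cells · Doses – 3 µM single point · Schedule – dye 1 h 37 °C plus 30 min RT · Signal – Fluo-8 calcium fluorescence, excitation 470-495 nm, emission 515-575 nm · Read-out – % activation versus carbachol response · Control set – carbachol high, DMSO low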
V1R ag counter: agonists of human V1a receptor, primary screen, counter-screen for OXTR agonist project, fluorescence, CHO-V1R cells | 320,000 tested, 0.25% active | Fluo-8 calcium fluorescence, agonist mode; 0% DMSO, 100% 3 nM vasopressin | Vasopressin V1a receptor (Homo sapiens), P37288 | activation, % at 3 µM;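 active = activation above the mean activation of all tested compounds plus 3 SD, per screening run, cut at about 20% in these data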;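 also: signal is peak over basal fluorescence ratio across a 100 second FLIPR read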
Target sequence (P37288 whole entry, looked up): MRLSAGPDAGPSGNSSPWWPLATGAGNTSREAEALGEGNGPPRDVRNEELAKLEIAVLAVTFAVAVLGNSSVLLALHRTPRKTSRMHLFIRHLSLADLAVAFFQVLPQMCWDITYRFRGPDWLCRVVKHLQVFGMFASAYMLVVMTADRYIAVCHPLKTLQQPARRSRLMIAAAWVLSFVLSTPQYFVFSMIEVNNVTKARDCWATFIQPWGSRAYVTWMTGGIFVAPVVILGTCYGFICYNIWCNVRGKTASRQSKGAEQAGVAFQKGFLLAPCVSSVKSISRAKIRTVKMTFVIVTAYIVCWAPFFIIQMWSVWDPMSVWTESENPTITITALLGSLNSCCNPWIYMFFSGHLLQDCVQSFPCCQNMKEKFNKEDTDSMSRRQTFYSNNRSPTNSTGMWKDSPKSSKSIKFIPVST
TRPML3 agonist: human TRPML3 channel agonists, primary screen, cell-based, HEK293 TRPML3-YFP, Fluo-8 calcium fluorescence, 3 µM. 100% = the carbachol control signal. activation, % at 3 µM. 220,000 tested, 0.29% active. Mucolipin-3 (Homo sapiens), Q8TDD5;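 active = activation above its plate's cutoff, the mean activation of the plate's test wells plus 3 SD, cut at about 12% in these data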;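 also: 0% = DMSO only wells and 100% = carbachol wells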
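Test system – HEK293 line with stable expression of human TRPML3-YFP channel · Control set – carbachol 87 µM final as high control (100%), DMSO as low control (0%) · Signal – Fluo-8 calcium dye fluorescence, ex 470-495, em 515-575 nm · Incubation – 1-h 37 °C dye load, 5-s basal, 120-s post-compound reads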
OXTR ag: human OXTR agonists, primary screen, fluorescence, CHO-OTR cells, Fluo-8 calcium; Oxytocin receptor (Homo sapiens), P30559; Fluo-8 calcium fluorescence; normalized: DMSO 0%, oxytocin 100%; activation, % at 3 µM; 320,000 tested, 0.32% active;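 active = activation above the mean of all tested compounds plus 3 SD, cutoff set per screening run, cut at about 20% in these data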;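 also: peak over basal fluorescence ratio from a 100 s FLIPR kinetic read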
V1R ag confirm: V1a receptor agonists, calcium signal, confirmation, Fluo-8 calcium fluorescence, CHO-V1R cells; shares compounds with V1R ag counter; agonist; activation, % at 3 µM; 180 tested, 20% active;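 active = average activation exceeds primary screen hit cutoff, cut at about 21% in these data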;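 also: peak over basal fluorescence ratio during a 100 s FLIPR read; 0% = DMSO only wells and 100% = 3 nM vasopressin wells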
OXTR ag counter: human OXTR agonists, counter-screen for V1R agonist project, fluorescence, CHO-OTR cells, triplicate. AID 434969, 2010. shares compounds with V1R ag counter. Fluo-8 calcium fluorescence. 180 tested, 10% active. activation, % at 3 µM;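 active = mean activation over three repeats above the cutoff from the earlier oxytocin receptor agonist screen, cut at about 20% in these data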;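 also: peak over minimum fluorescence ratio within a 100 second FLIPR read; 0% = DMSO only wells and 100% = oxytocin high control wells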
The depositor's hits bear a star; / = no result given.

SMILES	OXTR potentiate	TRPN1 ag	V1R ag counter	TRPML3 agonist	OXTR ag	V1R ag confirm	OXTR ag counter
CCCCN(CC)S(=O)(=O)c1ccc(C(=O)Nc2nnc(-c3cccs3)o2)cc1	-18	0	26*	0	0	8	4
Cc1nc2ccccc2n1CCC(=O)O	-4	0	-1	1	1	/	/
CC(CC(=O)N1CCN(c2cccc(Cl)c2)CC1)S(=O)(=O)c1ccc2c(c1)NC(=O)CO2 (stereo not drawn)	-13	/	21*	/	17	7	5
O=C(CSc1ccc(-c2cccs2)nn1)NCCc1ccccc1	-2	-1	0	0	-2	/	/
Cc1ccc(NS(=O)(=O)c2ccc(C(=O)N3CCCCCC3)cc2)cc1	-12	/	21*	/	14	13	17
CCCCCCCCCCCCOC(=O)C[N+](C)(C)C	-7	-1	26*	1	4	0	-1
Cc1ccc(NS(=O)(=O)c2ccc(C(=O)N3CCCCCCC3)cc2)cc1	-14	/	15	/	8	/	/
CC1(C)CC(=O)C(C(C2=C(O)CC(C)(C)CC2=O)c2ccc(Cl)c([N+](=O)[O-])c2)C(=O)C1 (stereo not drawn)	-6	0	48*	-1	8	16	10
O=C(N/N=C/c1sc(=O)[nH]c1-[n+]1ccc2ccccc2c1)c1ccccc1[O-]	-3	/	27*	/	17	1	0
O=C1C2ON(c3ccc(Cl)cc3)C(c3ccco3)C2C(=O)N1c1ccccc1 (stereo not drawn)	-13	1	1	1	0	/	/
Cc1ccc(NC(=O)COC(=O)c2ccco2)cc1S(=O)(=O)N1CCOCC1	-7	/	2	/	2	/	/
O=c1c2cc(NC(=S)NCCN3CCCCCC3)ccc2nc2n1CCCCC2	-4	-1	0	1	-1	/	/
Cc1ccc(C(=O)NC(=S)NNC(=O)c2ccccc2[N+](=O)[O-])cc1	-7	0	1	0	2	/	/
CN(Cc1ccccc1)S(=O)(=O)c1ccc(Cl)c(C(=O)NCc2ccc3c(c2)OCO3)c1	-15	-1	5	0	0	/	/
COc1ccc(OC)c(S(=O)(=O)N2CCc3ccccc32)c1	-4	-2	-1	2	-1	/	/
COc1ccc(N(CC(=O)N2CCC(C(N)=O)CC2)S(=O)(=O)c2ccccc2)cc1	-7	/	0	/	0	/	/
Cc1c(NC(=O)CSc2ccccc2C(=O)Nc2cccnc2)c(=O)n(-c2ccccc2)n1C	1	2	31*	0	0	-1	-1
CCCOc1ccc(-c2c(C(=O)N/N=C/c3ccncc3)nnn2-c2nonc2N)cc1	-13	/	21*	/	9	0	0
CC1CCN(c2ccc3c(c2)S(=O)(=O)c2cccc(C(=O)NCc4ccc(F)cc4)c2C3=O)CC1	-2	/	4	/	5	/	/
COc1ccc(/C=C/CN2CCC(CO)(Cc3ccccc3Cl)CC2)cc1	-25	2	28*	0	13	3	9
O=C(O)c1ccc2c(c1)OCCCO2	-3	2	0	0	0	/	/
O=C(CSc1ncc(-c2ccc(F)cc2)n1Cc1ccco1)Nc1nccs1	-34	0	29*	-1	16	11	16
O=C(Cc1c(F)cccc1Cl)Nc1nc2ccccc2s1	-20	0	22*	0	1	2	-1
O=C(COC(=O)c1cc(-c2ccccc2Cl)nc2ccccc12)Nc1ncc(C(F)(F)F)cc1Cl	1	-1	0	1	0	/	/
COc1ccc(N(CC(=O)N2CCN(c3cccc(C)c3)C(C)C2)S(=O)(=O)c2c(C)n[nH]c2C)cc1 (stereo not drawn)	-14	-1	23*	0	0	0	-1
SMILES	OXTR potentiate	TRPN1 ag	V1R ag counter	TRPML3 agonist	OXTR ag	V1R ag confirm	OXTR ag counter
COC(=O)CN(C)C(=O)c1ccc2nc(Cc3cccc(Cl)c3)oc2c1	-8	/	2	/	0	/	/
COc1ccc(S(=O)(=O)NN(C)C)cc1N(C)S(=O)(=O)c1ccc(Cl)cc1	-5	1	0	0	0	/	/
Nc1nonc1-n1nnc(C(=O)N/N=C/c2cccnc2)c1CSc1ccc(Cl)cc1	-8	/	21*	/	15	3	5
COc1ccc(CCNCC(O)COc2ccc(OC)cc2C(C)(C)C)cc1 (stereo not drawn)	-12	/	24*	/	18	1	3
CC(=O)c1ccc(OCC(=O)Nc2cccc(S(=O)(=O)N3CCCC3)c2)cc1	-14	/	11	/	15	/	/
CCCCCC(O)(c1ccc(OC)cc1)C(CN1CCOCC1)c1ccccc1 (stereo not drawn)	-2	/	24*	/	-2	0	-1
Cc1cc2c(cc1S(=O)(=O)CCC(=O)NC1CCCCC1C)OCC(=O)N2 (stereo not drawn)	-1	/	2	/	1	/	/
Cc1ccc(C(C)NC(=S)NCc2ccc(F)cc2)c(C)c1 (stereo not drawn)	-16	/	23*	/	3	4	2
CCOc1ccc(NC(=O)c2cccc(NC(=O)c3ccccc3)c2)cc1	-18	/	50*	/	1	2	-1
COc1ccc(NC(=O)CN2C(=O)/C(=C3\SC(=S)N(C4CCS(=O)(=O)C4)C3=O)c3ccccc32)cc1 (stereo not drawn)	-1	1	22*	1	-2	0	0
CCCCNC(=S)NC(=O)c1ccc([N+](=O)[O-])cc1	-9	-3	-1	0	-3	/	/
CCCCCCCCCCOC(=O)Cn1c(COc2ccc(Cl)cc2)[n+](C)c2ccccc21	-11	/	18	/	17	/	/
O=C(Nc1ccc(N2CCOCC2)cc1)Nc1ccc(Cl)c(Cl)c1	-8	2	21*	3	17	11	10
CN(CC(=O)NCc1ccc(F)cc1)CC(=O)Nc1ccc(Cl)c(C(F)(F)F)c1	-15	/	29*	/	16	10	13
CCOC(=O)c1ccc2c(c1)N(CC)/C(=C\C=C1/SC(=S)N(CC)C1=O)N2CC	/	0	/	0	/	/	/
Cc1cc[n+](-c2nc([O-])n(-c3ccccc3)c2C=O)cc1	/	1	/	1	/	/	/
CCOC(=O)c1[nH]c(CN2CCN(c3ccc(OC)cc3)CC2)c(C(=O)OCC)c1C	-29	/	24*	/	18	12	22*
